Test results: PMC9444042 (Neurotoxicology, 2021)
Entries after “also recorded” stand apart in the source; their conditions may differ. Where two headings read alike, the source gives them in different places.

Tests used:
[1] = test system: iPSC-derived human cortical glutamatergic neurons; format: cell-based
[2] = test system: iPSC-derived human spinal motor neurons; format: cell-based
[3] = test system: GFP-labeled iPSC-derived human neurons; format: cell-based
LUHMES = settings: NeuriTox test, IC50 (viability/neurite area) ratio ≥4; ref Delp et al., 2018; cited from earlier work
[4] = test system: iPSC-derived human spinal motor neurons; experiment: Cell viability / cytotoxicity; format: cell-based
Method in brief: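 GFP-expressing iPSC-derived motor neurons were seeded at 800 cells/well on PDL-coated 1536-well plates and grown 40 h at 37 °C. Test compound was then added at 11 concentrations (1.56 nM–92 μM, 1:3) and exposed 24 and 48 h. Cells were counted as number of objects from GFP high-content images (488/530 nm, 20×, four fields/well). Values were normalized to 46 μM rotenone (−100%) and 0.46% DMSO (0%), in triplicate.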

PeriTox test cells = settings: IC50 (viability/neurite area) ratio ≥3, ref Delp et al., 2018; cited from earlier work
[5] = cortical neurons, active at either 24 or 48 hours, 1.56 nM to 92 μM
[6] = motor neurons, active at either 24 or 48 hours, 1.56 nM to 92 μM
[7] = cortical and/or motor neurons, not specified, 24 or 48 hours, up to 92 μM
[8] = cortical neurons, 24 hours of treatment
[9] = cortical neurons, 48 hours of treatment

Brc1ccc(Oc2ccc(Br)cc2Br)c(Br)c1 [2,2′,4,4′-tetrabromodiphenyl ether]
neurite outgrowth inhibition (activity call) [1, 5]: only affected neurite outgrowth in motor neurons | neurite outgrowth inhibition (activity call) [2, 6]: affected | neurite outgrowth inhibition (activity call) ([2]; motor neurons, active at either 24 or 48 hours, 1.56 nM to 92 μM, listed as 2,2’,4,4’-tetrabromodiphenyl ether): inhibited

CCCCC(CC)COC(=O)c1cc(Br)c(Br)c(Br)c1Br (stereo not drawn) [2-ethylhexyl-2,3,4,5-tetrabromobenzoate]
neurite outgrowth inhibition in this study (activity call) [3, 7]: inhibit neurite outgrowth

CC(C)(c1cc(Br)c(O)c(Br)c1)c1cc(Br)c(O)c(Br)c1 [3,3’,5,5’-tetrabromobisphenol A]
neurite outgrowth inhibition (activity call) [1, 5]: inhibited

COc1cc2c(c(OC)c1OC)-c1ccc(OC)c(=O)cc1[C@@H](NC(C)=O)CC2 [Colchicine]
neurite outgrowth inhibition (activity call) [1, 5]: inhibited | neurite outgrowth inhibition (activity call) [2, 6]: inhibited

CC/C(=C(/CC)c1ccc(O)cc1)c1ccc(O)cc1 [Diethylstilbestrol]
selective effect on neurite outgrowth (LUHMES): selective effects

O=C1O[C@H]([C@@H](O)CO)C(O)=C1O [L-ascorbic acid]
cytotoxicity [4]: cytotoxic | neurite outgrowth inhibition in this study (activity call) [3, 7]: inhibitor of neurite outgrowth

CCCCCC [N-hexane, n-hexane]
neurite outgrowth inhibition in this study (activity call) [3]: not have been active

CC(C)[C@@H]1NC(=O)[C@H](C)OC(=O)[C@@H](C(C)C)NC(=O)[C@@H](C(C)C)OC(=O)[C@H](C(C)C)NC(=O)[C@H](C)OC(=O)[C@@H](C(C)C)NC(=O)[C@@H](C(C)C)OC(=O)[C@H](C(C)C)NC(=O)[C@H](C)OC(=O)[C@@H](C(C)C)NC(=O)[C@@H](C(C)C)OC1=O [Valinomycin]
selective effect on neurite outgrowth (PeriTox test cells): selective effects | selective effect on neurite outgrowth in this study ([3]; neuron type not specified): selective effects | selective effect on neurite outgrowth (LUHMES): selective effects

c1ccc2cc3ccccc3cc2c1 [anthracene]
neurite outgrowth inhibition (activity call) [1, 5]: only affected neurite outgrowth in motor neurons | neurite outgrowth inhibition (activity call) [2, 6]: affected

CN(C)c1ccc(C(=N)c2ccc(N(C)C)cc2)cc1.Cl [auramine O]
neurite outgrowth inhibition in this study (activity call) [3, 7]: inhibit neurite outgrowth

c1ccc2c(c1)-c1cccc3c1c-2cc1ccccc13 [benzo (b) fluoranthene]
neurite outgrowth inhibition (activity call) [1]: active

Oc1ccc(C(c2ccc(O)cc2)(C(F)(F)F)C(F)(F)F)cc1 [bisphenol AF]
neurite outgrowth inhibition (activity call) [1, 5]: inhibitory effects; also recorded: inhibited | neurite outgrowth inhibition in this study (activity call) [3, 7]: inhibit neurite outgrowth

CC(C)(c1ccc(O)cc1)c1ccc(O)cc1 [bisphenol A]
neurite outgrowth inhibition (activity call) [1, 8]: not active | neurite outgrowth inhibition (activity call) [1, 9]: active; also recorded: inhibitory effects

Cn1c(=O)c2c(ncn2C)n(C)c1=O [caffeine]
neurite outgrowth inhibition (activity call) [1]: only affected neurite outgrowth in motor neurons | neurite outgrowth inhibition in this study (activity call) [3, 7]: inhibit neurite outgrowth | neurite outgrowth inhibition (activity call) [2]: inhibited; also recorded: affected

CC1(C)[C@H](C(=O)O[C@H](C#N)c2cccc(Oc3ccccc3)c2)[C@@H]1C=C(Br)Br [deltamethrin]
neurite outgrowth inhibition (activity call) [1, 8]: not active | neurite outgrowth inhibition (activity call) [1, 9]: active; also recorded: inhibitory effects

C[C@]12CC[C@@H]3c4ccc(O)cc4CC[C@H]3[C@@H]1CC[C@@H]2O [estradiol]
neurite outgrowth inhibition in this study (activity call) [3, 7]: inhibit neurite outgrowth

CCCCC(CC)COP(=O)(Oc1ccccc1)Oc1ccccc1 (stereo not drawn) [ethylhexyl diphenyl phosphate, 2-ethylhexyl diphenyl phosphate]
neurite outgrowth inhibition (activity call) [1, 8]: active

CC(=O)[O-].CC(=O)[O-].O.O.O.[Pb+2] [lead (II) acetate trihydrate]
neurite outgrowth inhibition in this study (activity call) [3, 7]: inhibit neurite outgrowth

[CH3][Hg][Cl] [methyl mercuric (II) chloride]
neurite outgrowth inhibition (activity call) [1, 5]: inhibited | neurite outgrowth inhibition (activity call) [2, 6]: inhibited

CCOP(=S)(OCC)Oc1ccc([N+](=O)[O-])cc1 [parathion]
neurite outgrowth inhibition (activity call) [1, 5]: inhibitory effects; also recorded: inhibited

CCC1(c2ccccc2)C(=O)NC(=O)NC1=O [phenobarbital]
neurite outgrowth inhibition in this study (activity call) [3, 7]: not be active

C=C(C)[C@H]1Cc2c(ccc3c2O[C@@H]2COc4cc(OC)c(OC)cc4[C@@H]2C3=O)O1 [rotenone]
neurite outgrowth inhibition (activity call) [1, 5]: inhibited neurite outgrowth in a concentration dependent manner | neurite outgrowth inhibition (activity call) [2, 6]: inhibited neurite outgrowth in a concentration dependent manner | selective effect on neurite outgrowth (LUHMES): selective effects

CC(C)(C)C(O)(CCc1ccc(Cl)cc1)Cn1cncn1 (stereo not drawn) [tebuconazole]
neurite outgrowth inhibition (activity call) [1, 8]: not active | neurite outgrowth inhibition (activity call) [1, 9]: active; also recorded: inhibitory effects
